Data: ChEMBL document CHEMBL1124186, “Synthesis and evaluation of tylosin-related macrolides modified at the aldehyde function: a new series of orally effective antibiotics” (1988)
≈ marks a conversion by molar mass, not a printed value.

Assays:
Bacteroides fragilis [1] = test: In vitro antimicrobial activity against anaerobic bacteria bacteroides fragilis 111; assay type: functional
Bacteroides fragilis [2] = test: In vitro antimicrobial activity against anaerobic bacteria bacteroides fragilis 1877; assay type: functional
Bacteroides fragilis [3] = test: In vitro antimicrobial activity against anaerobic bacteria bacteroides fragilis 1936B,; assay type: functional
Eikenella corrodens = test: In vitro antimicrobial activity against anaerobic bacteria bacteroides corrodens 1874; assay type: functional
Phocaeicola vulgatus = test: In vitro antimicrobial activity against anaerobic bacteria bacteroides vulgatus 1211; assay type: functional
[4] = system: Prevotella melaninogenica; test: In vitro antimicrobial activity against anaerobic bacteria bacteroides melaninogenicus 1856,; assay type: functional
[5] = system: Bacteroides thetaiotaomicron; test: In vitro antimicrobial activity against anaerobic bacteria bacteroides thetaiotaomicron 1438; assay type: functional
Clostridioides difficile = test: In vitro antimicrobial activity against anaerobic bacteria Clostridium difficile 2994; assay type: functional
Clostridium perfringens = test: In vitro antimicrobial activity against anaerobic bacteria clostridium perfringens 81,; assay type: functional
Clostridium septicum = test: In vitro antimicrobial activity against anaerobic bacteria clostridium septicum 1128; assay type: functional
Chlamydia trachomatis = test: In vitro antimicrobial activity against chlamydia trachomatis.; assay type: functional
Fusobacterium = test: In vitro antimicrobial activity against anaerobic bacteria fusobacterium symbiosum 1470; assay type: functional
Haemophilus influenzae [6] = test: In vitro antimicrobial activity against aerobic bacteria Haemophilus influenzae 76; assay type: functional
Haemophilus influenzae [7] = test: In vitro antimicrobial activity against aerobic bacteria Haemophilus influenzae MX366,; assay type: functional
Haemophilus influenzae [8] = test: In vitro antimicrobial activity against Haemophilus influenzae.; assay type: functional
[9] = system: Haemophilus parainfluenzae; test: In vitro antimicrobial activity against aerobic bacteria Haemophilus parainfluenzae 9796; assay type: functional
[10] = In vitro antimicrobial activity against anaerobic bacteria peptostreptococcus intermedius 1264; assay type: functional
[11] = system: Peptoniphilus asaccharolyticus; test: In vitro antimicrobial activity against anaerobic bacteria peptococcus asaccharolyticus 1302; assay type: functional
Anaerococcus prevotii = test: In vitro antimicrobial activity against anaerobic bacteria peptococcus prevoti 1281; assay type: functional
Cutibacterium acnes = test: In vitro antimicrobial activity against anaerobic bacteria propionibacterium acnes 79; assay type: functional
[12] = system: Staphylococcus epidermidis; test: In vitro antimicrobial activity against aerobic bacteria Streptococcus epi 270; assay type: functional
Staphylococcus aureus [13] = test: In vitro antimicrobial activity against Staphylococcus aureus X1; assay type: functional
Staphylococcus aureus [14] = test: In vitro antimicrobial activity against aerobic bacteria Staphylococcus aureus 513E; assay type: functional
Staphylococcus aureus [15] = test: In vitro antimicrobial activity against aerobic bacteria Staphylococcus aureus V140,; assay type: functional
Staphylococcus aureus [16] = test: In vitro antimicrobial activity against aerobic bacteria Staphylococcus aureus V41; assay type: functional
Staphylococcus aureus [17] = test: In vitro antimicrobial activity against aerobic bacteria Staphylococcus aureus X400; assay type: functional
Streptococcus pyogenes [18] = test: In vivo activity against experimental infections in rodent caused by Streptococcus pyogenes C203 when administered orally; assay type: functional; settings: po
Streptococcus pneumoniae [19] = test: In vivo effective dose against experimental infections in mice Streptococcus pneumoniae park when administered orally; assay type: functional; settings: po
Streptococcus pneumoniae [20] = test: In vivo effective dose against experimental infections in mice Streptococcus pneumoniae park when administered sc; assay type: functional
Streptococcus pneumoniae [21] = test: In vitro antimicrobial activity against aerobic bacteria Streptococcus pneumoniae B1-438; assay type: functional, streptococcus pneum
Streptococcus sanguinis = test: In vitro antimicrobial activity against aerobic bacteria Streptococcus sanguis MX132; assay type: functional
Streptococcus pyogenes [22] = test: Activity against Streptococcus pyogenes C203 when administered orally; assay type: functional; settings: po
Procedure, shortened: (§1)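 Mouse protection test: infected mice were dosed twice, at 1 and 5 h postinfection, either subcutaneously or orally. […] The result is expressed as ED50 in mg/kg × 2.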

Streptococcus pyogenes [23] = test: Activity against Streptococcus pyogenes C203 when administered sc; assay type: functional; procedure, shortened: as §1
Streptococcus pneumoniae [24] = test: In vitro antimicrobial activity against Streptococcus pneumoniae; assay type: functional
[25] = system: Staphylococcus epidermidis; test: In vitro antimicrobial activity against Staphylococcus epidermidis EPI1; assay type: functional
[26] = system: Staphylococcus epidermidis; test: In vitro antimicrobial activity against aerobic bacteria Streptococcus epi 222; assay type: functional
Staphylococcus aureus [27] = test: In vivo effective dose against experimental infections in mice Staphylococcus aureus X1 when administered orally; assay type: functional; settings: po
Staphylococcus aureus [28] = test: In vivo effective dose against experimental infections in mice Staphylococcus aureus X1 when administered sc; assay type: functional
Enterococcus faecium = test: In vitro antimicrobial activity against Streptococcus faecium X66; assay type: functional, streptococcus fae-cium
Streptococcus pyogenes [29] = test: In vitro antimicrobial activity against Streptococcus pyogenes C203; assay type: functional
Streptococcus viridans = test: In vitro antimicrobial activity against aerobic bacteria Streptococcus viridans 9943; assay type: functional
[30] = system: Peptostreptococcus anaerobius; test: In vitro antimicrobial activity against anaerobic bacteria peptostreptococcus anaerobius 1428,; assay type: functional
Streptococcus [31] = test: In vitro antimicrobial activity against aerobic bacteria Streptococcus B 5; assay type: functional
Staphylococcus aureus [32] = test: In vitro antimicrobial activity against aerobic bacteria Staphylococcus aureus V135; assay type: functional
Haemophilus influenzae [33] = test: In vitro antimicrobial activity against aerobic bacteria Haemophilus influenzae 465; assay type: functional
[34] = system: Prevotella melaninogenica; test: In vitro antimicrobial activity against anaerobic bacteria bacteroides melaninogenicus 2736; assay type: functional
[35] = system: Fusobacterium necrophorum; test: In vitro antimicrobial activity against anaerobic bacteria usobacterium necrophorum 6054A; assay type: functional
Collinsella aerofaciens = test: In vitro antimicrobial activity against anaerobic bacteria eubacterium aerofaciens 1235; assay type: functional
Streptococcus pyogenes [36] = test: In vivo pyogenes C203 when administered sc; assay type: functional
Streptococcus [37] = test: In vitro antimicrobial activity against aerobic bacteria Streptococcus B 8
Streptococcus [38] = test: In vitro antimicrobial activity against aerobic bacteria Streptococcus C 24
Streptococcus [39] = test: In vitro antimicrobial activity against aerobic bacteria Streptococcus D 2041
Streptococcus [40] = test: In vitro antimicrobial activity against aerobic bacteria Streptococcus D 8043
Streptococcus [41] = test: In vitro antimicrobial activity against aerobic bacteria Streptococcus D 9960
Streptococcus [42] = test: In vitro antimicrobial activity against aerobic bacteria Streptococcus G Kruder

CC[C@H]1OC(=O)C[C@@H](O)[C@H](C)[C@@H](O[C@@H]2O[C@H](C)[C@@H](O)[C@H](N(C)C)[C@H]2O)[C@@H](CC=O)C[C@@H](C)C(=O)/C=C/C(C)=C/[C@@H]1CO[C@@H]1O[C@H](C)[C@@H](O)[C@@H](OC)[C@H]1OC
MIC (Bacteroides fragilis [1]): 8 mg/L (≈ 10.4 µM)
MIC (Bacteroides fragilis [2]): 8 mg/L (≈ 10.4 µM)
MIC (Bacteroides fragilis [3]): 8 mg/L (≈ 10.4 µM)
MIC (Eikenella corrodens): 8 mg/L (≈ 10.4 µM)
MIC (Phocaeicola vulgatus): 8 mg/L (≈ 10.4 µM)
MIC [4]: 8 mg/L (≈ 10.4 µM)
MIC [5]: 2 mg/L (≈ 2.59 µM)
MIC (Clostridioides difficile): 0.25 mg/L (≈ 0.324 µM)
MIC (Clostridium perfringens): 0.25 mg/L (≈ 0.324 µM)
MIC (Clostridium septicum): 2 mg/L (≈ 2.59 µM)
MIC (Chlamydia trachomatis): 0.5 mg/L (≈ 0.648 µM)
MIC (Fusobacterium): 2 mg/L (≈ 2.59 µM)
MIC (Haemophilus influenzae [6]): 8 mg/L (≈ 10.4 µM)
MIC (Haemophilus influenzae [7]): 32 mg/L (≈ 41.5 µM)
MIC (Haemophilus influenzae [8]): 4 mg/L (≈ 5.18 µM)
MIC [9]: 8 mg/L (≈ 10.4 µM)
MIC [10]: 16 mg/L (≈ 20.7 µM)
MIC [11]: 8 mg/L (≈ 10.4 µM)
MIC (Anaerococcus prevotii): 4 mg/L (≈ 5.18 µM)
MIC (Cutibacterium acnes): 2 mg/L (≈ 2.59 µM)
MIC [12]: > 128 mg/L
MIC (Staphylococcus aureus [13]): 0.5 mg/L (≈ 0.648 µM)
MIC (Staphylococcus aureus [14]): 1 mg/L (≈ 1.3 µM)
MIC (Staphylococcus aureus [15]): 1 mg/L (≈ 1.3 µM)
MIC (Staphylococcus aureus [16]): 1 mg/L (≈ 1.3 µM)
MIC (Staphylococcus aureus [17]): 1 mg/L (≈ 1.3 µM)
ED50 (Streptococcus pyogenes [18]): 84 mg/kg
ED50 (Streptococcus pneumoniae [19]): > 100 mg/kg
ED50 (Streptococcus pneumoniae [20]): > 10 mg/kg
MIC (Streptococcus pneumoniae [21]): > 128 mg/L
MIC (Streptococcus sanguinis): 0.5 mg/L (≈ 0.648 µM)
ED50 (Streptococcus pyogenes [22]): 0.8 mg/kg
ED50 (Streptococcus pyogenes [23]): 0.25 mg/kg
MIC (Streptococcus pneumoniae [24]): 0.25 mg/L (≈ 0.324 µM)
MIC [25]: 0.5 mg/L (≈ 0.648 µM)
MIC [26]: 0.25 mg/L (≈ 0.324 µM)
ED50 (Staphylococcus aureus [27]): > 100 mg/kg
ED50 (Staphylococcus aureus [28]): 3.9 mg/kg
MIC (Enterococcus faecium): 4 mg/L (≈ 5.18 µM)
MIC (Streptococcus pyogenes [29]): 0.25 mg/L (≈ 0.324 µM)
MIC (Streptococcus viridans): > 128 mg/L
MIC [30]: 4 mg/L (≈ 5.18 µM)
MIC (Streptococcus [31]): 0.5 mg/L (≈ 0.648 µM)
MIC (Staphylococcus aureus [32]): 1 mg/L (≈ 1.3 µM)
MIC (Haemophilus influenzae [33]): 16 mg/L (≈ 20.7 µM)
MIC [34]: 16 mg/L (≈ 20.7 µM)
MIC [35]: 1 mg/L (≈ 1.3 µM)
MIC (Collinsella aerofaciens): 0.12 mg/L (≈ 0.155 µM)
ED50 (Streptococcus pyogenes [36]): 1.4 mg/kg
MIC (Streptococcus [37]): 0.5 mg/L (≈ 0.648 µM)
MIC (Streptococcus [38]): 0.5 mg/L (≈ 0.648 µM)
MIC (Streptococcus [39]): 0.5 mg/L (≈ 0.648 µM)
MIC (Streptococcus [40]): 0.5 mg/L (≈ 0.648 µM)
MIC (Streptococcus [41]): 1 mg/L (≈ 1.3 µM)
MIC (Streptococcus [42]): 0.25 mg/L (≈ 0.324 µM)
